Data set [1] has as its system 293T cells expressing a TCF-responsive luciferase reporter (293T-TCF-Luc). As to the kind of experiment: Wnt luciferase reporter assay. The data set is classed as cell-based. The settings on record: Homo sapiens, HEK-293T, 16 h, read-out: IC50 (293T-TCF-Luc). A digest of the protocol: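 293T cells stably transduced with a lentiviral TCF/LEF–luciferase reporter and selected in puromycin ([…], 4 days). Seeded at 100 000 cells/well and dosed with test compound on attachment. Wnt signalling stimulated with 20 mM LiCl 4 h later. Lysates taken at 16 h; Bright-Glo luminescence normalised to total protein.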

For data set [2], the target named is T1, KDM3A (Homo sapiens, UniProt Q9Y4C1).
T1 sequence (Q9Y4C1 1-1321): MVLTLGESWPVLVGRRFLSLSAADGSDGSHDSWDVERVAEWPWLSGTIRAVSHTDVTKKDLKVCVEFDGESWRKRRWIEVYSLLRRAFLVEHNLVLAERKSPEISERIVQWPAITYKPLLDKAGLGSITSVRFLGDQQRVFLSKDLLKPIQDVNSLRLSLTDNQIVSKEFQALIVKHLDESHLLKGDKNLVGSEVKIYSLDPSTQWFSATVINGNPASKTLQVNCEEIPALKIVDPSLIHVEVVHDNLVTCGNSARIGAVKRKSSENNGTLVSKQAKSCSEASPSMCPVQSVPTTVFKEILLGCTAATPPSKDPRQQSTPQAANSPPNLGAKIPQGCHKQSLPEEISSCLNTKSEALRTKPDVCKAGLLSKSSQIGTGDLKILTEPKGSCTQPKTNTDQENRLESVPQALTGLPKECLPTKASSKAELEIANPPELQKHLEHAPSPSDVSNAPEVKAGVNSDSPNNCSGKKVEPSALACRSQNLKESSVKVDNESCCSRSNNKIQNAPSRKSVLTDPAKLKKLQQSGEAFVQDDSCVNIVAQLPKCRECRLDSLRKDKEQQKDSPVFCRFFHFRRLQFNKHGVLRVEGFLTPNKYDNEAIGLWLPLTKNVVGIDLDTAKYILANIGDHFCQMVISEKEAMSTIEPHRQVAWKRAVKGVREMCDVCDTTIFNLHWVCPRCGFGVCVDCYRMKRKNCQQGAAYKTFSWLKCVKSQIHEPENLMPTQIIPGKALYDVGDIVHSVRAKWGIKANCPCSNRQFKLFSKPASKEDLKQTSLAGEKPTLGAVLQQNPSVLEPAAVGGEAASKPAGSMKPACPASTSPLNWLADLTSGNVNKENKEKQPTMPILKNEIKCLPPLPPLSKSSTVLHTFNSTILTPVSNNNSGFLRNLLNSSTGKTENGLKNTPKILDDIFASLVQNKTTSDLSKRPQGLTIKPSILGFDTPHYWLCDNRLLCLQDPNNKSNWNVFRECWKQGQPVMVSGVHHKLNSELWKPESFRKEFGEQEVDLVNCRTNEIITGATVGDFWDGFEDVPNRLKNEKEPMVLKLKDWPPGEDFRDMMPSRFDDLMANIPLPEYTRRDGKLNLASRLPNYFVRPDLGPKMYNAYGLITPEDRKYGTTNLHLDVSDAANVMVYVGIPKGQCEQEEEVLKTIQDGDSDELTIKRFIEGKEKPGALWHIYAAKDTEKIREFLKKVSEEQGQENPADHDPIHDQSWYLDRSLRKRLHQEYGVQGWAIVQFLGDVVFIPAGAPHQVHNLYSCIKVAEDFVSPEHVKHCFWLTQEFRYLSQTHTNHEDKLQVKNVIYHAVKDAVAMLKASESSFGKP
As to the kind of experiment: Western blot KDM3A degradation in SW480 cells. The data set is classed as cell-based. A digest of the protocol: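 SW480 cells exposed to test compound for 16 h, then total lysates protein-normalised and run on SDS-PAGE. Semi-dry transfer to PVDF, 1 h block in 5% milk. Primary antibody overnight at 4 °C in 1% milk, secondary 1 h at RT, TBST washes, α-tubulin as loading control. Rescue arms co-treated with MLN4924 (1 μM) or pomalidomide (100 μM). Test compound at 0.1 μM for the KDM3A blot and 1 μM for the KDM3B blot.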
(In western blotting, separated proteins are transferred to a membrane and probed.)

Data set [3] has as its system SW480 cells. Kind of data set: Clonogenic assay SW480. The settings on record: SW480, 2 weeks. It counts as cell-based, human. A digest of the protocol:
(§1)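 Cells kept in DMEM with 10% FBS and 1% pen–strep, seeded at 500 cells/well and dosed with test compound once attached. Medium refreshed every 3 days for 2 weeks. Colonies stained with 0.5% crystal violet and photographed. ED50 obtained by image analysis.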

Data set [4] in a line: Hepatic metabolism S9 fraction incubation, human.
Data set [5] addresses T1, KDM3A. Kind of data set: IHC of HCP-1 xenograft tumors, KDM3A. The data set is classed as in vivo, mice. A digest of the protocol:
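Tumours came from ALDHHigh HCP-1 xenografts in NSG mice given test compound IP (3, 10 or 35 mg kg−1) for 16 days. Paraffin sections were deparaffinised and rehydrated, then antigen-unmasked. Peroxidase blocked; sections blocked 1 h in 10% goat serum. Primary antibody overnight at 4 °C, biotinylated secondary 30 min at RT, avidin–biotin peroxidase detection, hematoxylin counterstain.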

A short description of data set [6]: Hepatic metabolism S9 fraction incubation, rat.
Data set [7] relates to HCP-1 cells. Kind of data set: Clonogenic assay HCP-1. Particulars: HCP-1, 2 weeks. It counts as cell-based, human. A digest of the protocol: as §1
Data set [8] concerns Wnt target genes in HCP-1 cells. Kind of data set: RT-qPCR of Wnt target gene expression in HCP-1. The data set is classed as cell-based, human. A digest of the protocol:
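Cells in 6-well plates exposed to test compound for 16 h. Total RNA extracted; 1 μg reverse-transcribed with M-MuLV and random hexamers. SYBR Green qPCR for the named genes, quantified by 2ΔΔct against tubulin. Mean ± SD; unpaired two-tailed Student's t-test.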

The target of data set [9] is T1, KDM3A. Kind of data set: Western blot KDM3A degradation in HCP-1 cells. The data set is classed as cell-based.
Data set [10] has as its system ALDH^high-HCP-1 CSCs. As to the kind of experiment: Tumor sphere formation assay HCP-1. The data set is classed as cell-based, human. The settings on record: 2 weeks. A digest of the protocol: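 Trypsinised cells passed through a 40 μm strainer and stained with ALDEFLUOR. ALDHHigh cells sorted by FACS, with DEAB-treated cells as gating control. Plated at 1000 cells/well on ultra-low attachment in serum-free MEBM containing 2% B27, 20 ng mL−1 EGF, 10 ng mL−1 FGF, 1 ng mL−1 hydrocortisone, 5 μg mL−1 insulin and 100 μM β-mercaptoethanol. Dosed 1 h after plating; medium renewed at 1 week. Spheres >40 μm counted at 2 weeks for ED50.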

Setting [11] is: 0.1 μM, plus glutathione, UDPGA, PAPS, 37 °C.

Structures are written as SMILES.

From publication PMC11393732 (RSC Medicinal Chemistry, 2024) come the findings set out here.

As a reminder, the IC50 is the point on the concentration scale where inhibition reaches its midpoint. One may read the Dmax as the largest share of the target that was removed. One may read the DC50 as the concentration at which degradation of the target reaches its halfway point. By half-life is commonly meant the time needed for the level to fall by half in the phase considered. In the case of `O=C1CCC(N2C(=O)c3cccc(NCCOCCOCCOCCOCCNC(=O)c4ccc(O)c5ncccc45)c3C2=O)C(=O)N1` (stereo not shown) [Compound 4, N-(14-((2-(2,6-Dioxopiperidin-3-yl)-1,3-dioxoisoindolin-4-yl)amino)-3,6,9,12-tetraoxatetradecyl)-8-hydroxyquinoline-5-carboxamide], in [1], the half-maximal inhibitory concentration (IC50) worked out at 8900 nM. Besides, in [2] (SW480, read-out: Dmax KDM3A), the greatest degradation seen (Dmax) stood at 65.3%. Besides, the “KDM3A degradation with MLN4924 co-treatment” value in data set [2] (SW480, MLN4924 1 μM, compound 4 0.1 μM) is “could be restored by MLN4924”. Besides, in data set [2] (SW480, pomalidomide 100 μM, compound 4 0.1 μM), the “KDM3A degradation with pomalidomide or IOX1 co-treatment” value is “could also be suppressed by either pomalidomide or IOX1”. Also, in [2] (SW480 cells, 16 hours), the “KDM3A degradation (western blot)” value was “degrades both KDM3A and KDM3B at nanomolar concentrations”. Also, the DC50 in data set [2] (read-out: DC50 KDM3A, SW480 cells, 16 hours) was determined as 13.7 nM. Besides, the colony formation result in [3] is “potently inhibited the colony formation”. In addition, in data set [4] (setting [11]), the “CLint Human (liver, S9)” value came out at 41.6 µL/min/mg and the “t 1/2 Human (liver, S9)” value was determined as 16.7 min. Also, in [4] (CLint classification bands), the “clearance classification, human” value was “moderate clearance”. Besides, the half-life at 0.1 μM in data set [4] (human, s9, t 1/2 Human (liver, S9), 0.1 μM, plus glutathione, UDPGA, PAPS, 37 °C) came to 16 min. The “KDM3A level (IHC) at high dose” value in [5] (35 mg kg^−1) is “slight upregulation of KDM3A”. The “KDM3A degradation in vivo (IHC)” value in data set [5] (HCP-1 xenograft tumor tissues) was “confirmed the PROTAC-induced KDM3A and KDM3B degradation in vivo”. Further, in data set [6] (setting [11]), the “CLint Rat (liver, S9)” value was found to be 34.5 µL/min/mg and the “t 1/2 Rat (liver, S9)” value amounted to 20.1 min. Further, the “clearance classification, rat” value in data set [6] (CLint classification bands) was “moderate clearance”. Besides, the half-life at 0.1 μM in data set [6] (rat, s9, t 1/2 Rat (liver, S9), 0.1 μM, plus glutathione, UDPGA, PAPS, 37 °C) came out at 20 min. In data set [7], the colony formation entry is on record as “potently inhibited the colony formation”. In data set [8] (HCP-1, 50 μM, 16-hour treatment, in most cases), the “suppression of Wnt target gene expression (AXIN2, DKK1, CCND1)” value is not below 50%. The “expression of colorectal CSC signature genes (ASCL2, RNF43, ZNRF3, LGR5)” value in [8] (HCP-1, 16 hours) is reported as “strongly inhibited”. In addition, in data set [9], the KDM3A degradation entry was “potently induce KDM3A and KDM3B degradation”. In data set [10], the “ED50 HCP-1 (tumor sphere formation)” value came to 280 nM.
